# Activity calls are given as the source filed them.
# What was measured:
# Escherichia coli [1] = experiment: Antibacterial activity against tolC deficient Escherichia coli assessed as cell shape defects at 25 ug/ml after 30 mins in presence of sucrose by FM4-64/DAPI/SYTOX Green staining-based deconvolution microscopic analysis; format: functional
# [2] = Inhibition of Escherichia coli UPPP expressed in Escherichia coli C41(DE3) using FPP as substrate preincubated for 15 mins followed by substrate addition measured after 20 mins by malachite green assay
# How it was run: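 Purified E. coli UPPP (0.125 μM) preincubated 15 min at room temperature with inhibitor (300 to 0.8 μM) in 50 mM HEPES, 150 mM NaCl, 10 mM MgCl2, 0.02% DDM, pH 7.5. Then 35 μM FPP added, 20 min at 37 °C. Released phosphate measured by malachite green at 620 nm after 30 min. IC50 from dose-response curves. Bacitracin used as control.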
# Enterococcus faecium [3] = experiment: Potentiation of vancomycin-induced antibacterial activity against Enterococcus faecium ATCC 700221 assessed as fold reduction in vancomycin MIC preincubated for 30 mins followed by vancomycin addition measured after 18 to 21 hrs; format: functional
# How it was run: (§1)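 VRE suspensions at 5×10^5 CFU/mL preincubated with compound at ½ × MIC for 30 min at room temperature. […] Fold reduction calculated as vancomycin MIC alone over MIC in combination.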
# Escherichia coli [4] = experiment: Antibacterial activity against Escherichia coli O157:H7 ATCC 35150 after 18 to 22 hrs in absence of colistin by broth microdilution method; format: functional
# Enterococcus faecalis [5] = experiment: Potentiation of gentamicin-induced antibacterial activity against Enterococcus faecalis ATCC 51299 assessed as gentamicin MIC preincubated for 30 mins followed by gentamicin addition measured after 18 to 21 hrs; format: functional
# How it was run: (§2)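 Enterococcal suspensions at 5×10^5 CFU/mL preincubated with compound at ½ × MIC for 30 min at room temperature.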
# Acinetobacter baumannii = experiment: Antibacterial activity against Acinetobacter baumanii ATCC 19606 after 18 to 22 hrs in absence of colistin by broth microdilution method; format: functional; details: ATCC 19606 = CIP 70.34 = JCM 6841
# How it was run: (§3)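 Broth microdilution per CLSI guidelines. Gram-negatives grown in TSB. Each strain tested alone and again with colistin at ¼ × MIC to permeabilize the outer membrane. Plates incubated at 37 °C for 18–22 h. MIC read as the lowest concentration showing no visible growth.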
# Klebsiella pneumoniae [6] = experiment: Antibacterial activity against Klebsiella pneumoniae BAA-1706 after 18 to 22 hrs in presence of 1/4 times MIC colistin by broth microdilution method; format: functional; how it was run: as §3
# Enterococcus faecalis [7] = experiment: Antibacterial activity against Enterococcus faecalis ATCC 31975 at 4 to 8 times MIC after 48 hrs by broth microdillution method; format: functional
# How it was run: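 Single-step resistance selection. Cultures of 5 × 10^8 to 5 × 10^10 CFU/mL spread on TSA containing compound at 2×, 4× or 8× MIC and incubated aerobically at 37 °C for 48 h. Colony MICs rechecked by broth microdilution. Frequency calculated as resistant colonies per inoculum.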
# Klebsiella pneumoniae [8] = experiment: Antibacterial activity against Klebsiella pneumoniae BAA-1706 after 18 to 22 hrs in absence of colistin by broth microdilution method; format: functional
# Enterococcus faecalis [9] = experiment: Antibacterial activity against vancomycin-resistant Enterococcus faecalis ATCC 51299 assessed as ratio of MIC after and before 6 serial passages measured after 18 hrs by broth microdillution method; format: functional
# How it was run: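 Multi-step selection over 14 passages in two weeks. McFarland 0.5 inoculum diluted 1:300 in TSB (E. faecalis) or BHI (E. faecium) to 1 × 10^5 CFU/mL. Each passage reinoculated at ~5 × 10^5 CFU/mL from the sub-inhibitory well of the previous plate. Compounds serially diluted in triplicate, incubated ≥18 h at 37 °C, MIC read visually. Resistance defined as >4-fold MIC rise.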
# Enterococcus faecalis [10] = experiment: Potentiation of vancomycin-induced antibacterial activity against Enterococcus faecalis HM-934 assessed as fold reduction in vancomycin MIC preincubated for 30 mins followed by vancomycin addition measured after 18 to 21 hrs; format: functional; how it was run: as §1
# Enterococcus faecium [11] = experiment: Bactericidal activity against vancomycin-resistant Enterococcus faecium ATCC 700221 at 4 times MIC after 2 hrs by time-kill assay; format: functional
# How it was run: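 Late-log cells diluted to ~5 × 10^6 CFU/mL and exposed in triplicate to 4 × MIC, in TSB (E. faecalis HM-201) or BHI (E. faecium ATCC 700221) at 37 °C. Sampled at 0, 2, 4, 6, 8, 10, 12 and 24 h, diluted serially in PBS and plated on TSA or BHI agar. CFU/mL counted after 18–22 h. DMSO served as negative control.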
# Bacillus subtilis [12] = experiment: Antibacterial activity against Bacillus subtilis assessed as pool of membranes at 5 times MIC after 2 hrs in presence of methylsulfonyl methane by phase contrast microscopic analysis; format: functional
# How it was run: (§4)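 B. subtilis grown in LB at 37 °C to OD600 ~0.2, then treated at 5 × MIC with MSM for osmotic stabilisation. At 2 h, stained with FM 4-64 (1 μg/mL), DAPI (1 μg/mL) and SYTOX Green (1 μg/mL). Imaged by deconvolution fluorescence and phase contrast microscopy.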
# Bacillus subtilis [13] = experiment: Antibacterial activity against Bacillus subtilis assessed as cell lysis at 5 times MIC after 30 mins by sytox green staining-based deconvolution microscopic analysis; format: functional
# How it was run: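 B. subtilis grown in LB at 37 °C to OD600 ~0.2 and treated, with or without MSM for osmotic stabilization, for 30 min or 2 h. Stained with FM 4-64 (1 μg/mL), DAPI (1 μg/mL) and SYTOX Green (1 μg/mL) to score permeability. Examined by deconvolution and phase-contrast microscopy.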
# Enterococcus faecium [14] = experiment: Potentiation of gentamicin-induced antibacterial activity against Enterococcus faecium ATCC 700221 assessed as gentamicin MIC preincubated for 30 mins followed by gentamicin addition measured after 18 to 21 hrs; format: functional; how it was run: as §2
# Escherichia coli [15] = experiment: Antibacterial activity against tolC deficient Escherichia coli assessed as formation of spheroplasts at 25 ug/ml after 2 hrs in presence of sucrose by FM4-64/DAPI/SYTOX green staining-based deconvolution microscopic analysis; format: functional
# Bacillus subtilis [16] = experiment: Antibacterial activity against Bacillus subtilis assessed as misshapen cells at 5 times MIC after 2 hrs in presence of methylsulfonyl methane by phase contrast microscopic analysis; format: functional; how it was run: as §4
# Enterococcus faecalis [17] = experiment: Antibacterial activity against vancomycin-resistant Enterococcus faecalis HM-201 infected in Caenorhabditis elegans AU37 assessed as reduction in bacterial burden at 20 ug/ml after 18 hrs by CFU-based […] analysis relative to control; format: functional; set-up: scale not given: the % may be the effect or the level left
# How it was run: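 C. elegans AU37 adults infected on an E. faecalis HM-201 lawn for 2 h, washed in M9, 20–25 worms per well. Treated in triplicate with 20 μg/mL, with water as negative control. Worms washed, lysed with silicon carbide by vortexing, diluted serially and plated on TSA with 50 μg/mL gentamicin. CFU counted after 18 h at 37 °C and expressed as % reduction versus untreated worms.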
compound,measurement,setting,value
CCCCc1ccc(-c2nc(C)c(/C(C)=N/NC(=N)N)s2)cc1,Activity,Escherichia coli [1],Active
same,IC50,[2],6 µM
same,fold change (FC),Enterococcus faecium [3],256
same,MIC,Escherichia coli [4],16 µg/mL
same,Activity,Enterococcus faecalis [5],inactive
same,MIC,Acinetobacter baumannii,8 µg/mL
same,MIC,Klebsiella pneumoniae [6],1 µg/mL
same,Activity,Enterococcus faecalis [7],Active
same,MIC,Klebsiella pneumoniae [8],16 µg/mL
same,Ratio,Enterococcus faecalis [9],1
same,Activity,Enterococcus faecalis [10],inactive
same,Activity,Enterococcus faecium [11],Active
same,Activity,Bacillus subtilis [12],Active
same,Activity,Bacillus subtilis [13],95%
same,Activity,Enterococcus faecium [14],inactive
same,Activity,Escherichia coli [15],Active
same,Activity,Bacillus subtilis [16],Active
same,Activity,Enterococcus faecalis [17],89%
